In ChEMBL document CHEMBL1125428, “Development of 2,3-dihydro-6-(3-phenoxypropyl)-2-(2-phenylethyl)-5-benzofuranol (L-670,630) as a potent and orally active inhibitor of 5-lipoxygenase” (J Med Chem, 1992):

What was measured:
Rattus norvegicus [1] = experiment: Total radioactivity in tissues of male sd rats dosed intravenously with H-labeled compound at 21 mg/kg after 30 min in liver; assay type: functional; details: route intravenous
Method in brief: (§1)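 Male Sprague-Dawley rats given ³H compound iv via femoral vein in PEG-400, 21 mg/kg, 3.96 μCi/mg. Killed at 2, 10, 30 min, 1, 2 and 4 h. Total radioactivity measured by combustion of composited tissue homogenates, in duplicate. Two or three rats per time point, one at 10 and 30 min.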

Rattus norvegicus [2] = experiment: Total radioactivity in tissues of male sd rats dosed intravenously with H-labeled compound at 21 mg/kg after 1 hr in liver; assay type: functional; details: route intravenous; method in brief: as §1
Rattus norvegicus [3] = experiment: Total radioactivity in tissues of male sd rats dosed orally with H-labeled compound at 21 mg/kg after 5 min in plasma; assay type: functional; details: route oral
Method in brief: (§2)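 Male Sprague-Dawley rats received ³H-labelled drug (phenoxy ring, 3.96 μCi/mg) in PEG-400 by gavage at 21 mg/kg. Animals were killed at 5, 15, 30 min and at 1, 2, 4, 24 and 48 h. Homogenates were pooled per group, and total radioactivity was measured as the mean of duplicate combustions, in μg equiv/g. Two or three rats were used per point, except one rat at 24 and 48 h.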

Rattus norvegicus [4] = experiment: Total radioactivity in tissues of male sd rats dosed orally with H-labeled compound at 21 mg/kg after 30 min in kidney; assay type: functional; details: route oral; method in brief: as §2
Rattus norvegicus [5] = experiment: Total radioactivity in tissues of male sd rats dosed orally with H-labeled compound at 21 mg/kg after 24 hr r in lung; assay type: functional; details: route oral; method in brief: as §2
Rattus norvegicus [6] = experiment: Total radioactivity in tissues of male sd rats dosed intravenously with H-labeled compound at 21 mg/kg after 2 min in plasma; assay type: functional; details: route intravenous
Rattus norvegicus [7] = experiment: Total radioactivity in tissues of male sd rats dosed orally with H-labeled compound at 21 mg/kg after 1 hr in liver; assay type: functional; details: route oral; method in brief: as §2
Rattus norvegicus [8] = experiment: Total radioactivity in tissues of male sd rats dosed intravenously with H-labeled compound at 21 mg/kg after 1 hr in plasma; assay type: functional; details: route intravenous
Rattus norvegicus [9] = experiment: Total radioactivity in tissues of male sd rats dosed orally with H-labeled compound at 21 mg/kg after 4 hr in lung; assay type: functional; details: route oral; method in brief: as §2
Rattus norvegicus [10] = experiment: Total radioactivity in tissues of male sd rats dosed orally with H-labeled compound at 21 mg/kg after 48 hr in kidney; assay type: functional; details: route oral; method in brief: as §2
Rattus norvegicus [11] = experiment: Total radioactivity in tissues of male sd rats dosed intravenously with H-labeled compound at 21 mg/kg after 2 min in liver; assay type: functional; details: route intravenous; method in brief: as §1
Rattus norvegicus [12] = experiment: Total radioactivity in tissues of male sd rats dosed orally with H-labeled compound at 21 mg/kg after 48 hr in plasma; assay type: functional; details: route oral; method in brief: as §2
[13] = Measure of AUCpo/AUCiv x 100% of the parent compound before (free) and after (total) beta-glucuronidase treatment; total 54%; assay type: ADME, organism-based; details: in vivo, po; read-out: Bioavailabiility
Rattus norvegicus [14] = experiment: Total radioactivity in tissues of male sd rats dosed intravenously with H-labeled compound at 21 mg/kg after 10 min in plasma; assay type: functional; details: route intravenous
Rattus norvegicus [15] = experiment: Amount of radioactivity elute with H-labeled at 21 mg/kg after 1 hr using RP-HPLC. at a dose of 2.02 ug/g in lung of male sd rat.
Rattus norvegicus [16] = experiment: Total radioactivity in tissues of male sd rats dosed intravenously with H-labeled compound at 21 mg/kg after 4 hr in lung; assay type: functional; details: route intravenous
Method in brief: (§3)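 ³H label in the phenoxy ring, dissolved in PEG-400, specific activity 3.96 μCi/mg, given iv via femoral vein at 21 mg/kg to male Sprague-Dawley rats. Animals were killed at 2, 10, 30 min, 1, 2 and 4 h. Tissues from each group were pooled and homogenized, and total radioactivity was measured by combustion, averaged over duplicate combustions. Results are expressed as μg equiv/g. Two or three rats were used per time point.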

Rattus norvegicus [17] = species: Rattus norvegicus; experiment: Percentage inhibition against antigen induced dyspnea in hyperactive inbred rat at a dose of […]; assay type: functional; details: dose 0.15 mg/kg
Rattus norvegicus [18] = experiment: Total radioactivity in tissues of male sd rats dosed orally with H-labeled compound at 21 mg/kg after 24 hr r in kidney; assay type: functional; details: route oral; method in brief: as §2
Rattus norvegicus [19] = experiment: % compound was determined by the amount of radioactivity elute with H-labeled at 21 mg/kg after 5 min using RP-HPLC. at a dose of 380 ug/g in lung of male sd rat.; assay type: functional
Rattus norvegicus [20] = experiment: Total radioactivity in tissues of male sd rats dosed intravenously with H-labeled compound at 21 mg/kg after 30 min in lung; assay type: functional; details: route intravenous; method in brief: as §1
Rattus norvegicus [21] = experiment: Total radioactivity in tissues of male sd rats dosed orally with H-labeled compound at 21 mg/kg after 24 hr r in plasma; assay type: functional; details: route oral; method in brief: as §2
Rattus norvegicus [22] = experiment: Total radioactivity in tissues of male sd rats dosed orally with H-labeled compound at 21 mg/kg after 1 hr in plasma; assay type: functional; details: route oral; method in brief: as §2
Rattus norvegicus [23] = experiment: Total radioactivity in tissues of male sd rats dosed intravenously with H-labeled compound at 21 mg/kg after 2 min in kidney; assay type: functional; details: route intravenous; method in brief: as §1
Rattus norvegicus [24] = experiment: Amount of radioactivity elute with H-labeled at 21 mg/kg after 4 hr using RP-HPLC. at a dose of […] in lung of male sd rat.
Rattus norvegicus [25] = experiment: Total radioactivity in tissues of male sd rats dosed intravenously with H-labeled compound at 21 mg/kg after 30 min in plasma; assay type: functional; details: route intravenous
Rattus norvegicus [26] = experiment: Total radioactivity in tissues of male sd rats dosed intravenously with H-labeled compound at 21 mg/kg after 4 hr in plasma; assay type: functional; details: route intravenous; method in brief: as §3
Rattus norvegicus [27] = experiment: Total radioactivity in tissues of male sd rats dosed intravenously with H-labeled compound at 21 mg/kg after 2 min in lung; assay type: functional; details: route intravenous; method in brief: as §1
Rattus norvegicus [28] = experiment: Total radioactivity in tissues of male sd rats dosed orally with H-labeled compound at 21 mg/kg after 4 hr in kidney; assay type: functional; details: route oral; method in brief: as §2
Rattus norvegicus [29] = experiment: Total radioactivity in tissues of male sd rats dosed orally with H-labeled compound at 21 mg/kg after 30 min in plasma; assay type: functional; details: route oral; method in brief: as §2
Rattus norvegicus [30] = experiment: Total radioactivity in tissues of male sd rats dosed intravenously with H-labeled compound at 21 mg/kg after 2 hr in lung; assay type: functional; details: route intravenous; method in brief: as §1
Rattus norvegicus [31] = experiment: Total radioactivity in tissues of male sd rats dosed orally with H-labeled compound at 21 mg/kg after 4 hr in plasma; assay type: functional; details: route oral; method in brief: as §2
Rattus norvegicus [32] = experiment: Total radioactivity in tissues of male sd rats dosed orally with H-labeled compound at 21 mg/kg after 15 min in liver; assay type: functional; details: route oral; method in brief: as §2
Rattus norvegicus [33] = experiment: Total radioactivity in tissues of male sd rats dosed intravenously with H-labeled compound at 21 mg/kg after 30 min in kidney; assay type: functional; details: route intravenous; method in brief: as §1
Rattus norvegicus [34] = experiment: Total radioactivity in tissues of male sd rats dosed intravenously with H-labeled compound at 21 mg/kg after 10 min in kidney; assay type: functional; details: route intravenous; method in brief: as §1
Rattus norvegicus [35] = experiment: Total radioactivity in tissues of male sd rats dosed intravenously with H-labeled compound at 21 mg/kg after 10 min in lung; assay type: functional; details: route intravenous; method in brief: as §1
Rattus norvegicus [36] = experiment: Total radioactivity in tissues of male sd rats dosed orally with H-labeled compound at 21 mg/kg after 1 hr in lung; assay type: functional; details: route oral; method in brief: as §2
Rattus norvegicus [37] = experiment: Total radioactivity in tissues of male sd rats dosed intravenously with H-labeled compound at 21 mg/kg after 4 hr in liver; assay type: functional; details: route intravenous; method in brief: as §3
Rattus norvegicus [38] = experiment: Total radioactivity in tissues of male sd rats dosed orally with H-labeled compound at 21 mg/kg after 5 min in liver; assay type: functional; details: route oral; method in brief: as §2

Work on `Oc1cc2c(cc1CCCOc1ccccc1)OC(CCc1ccccc1)C2` (stereo not drawn) yielded a Total radioactivity (Rattus norvegicus [1]) of 41.11 ug equiv g-1, a Total radioactivity (Rattus norvegicus [2]) of 26.77 ug equiv g-1 and a Total radioactivity (Rattus norvegicus [3]) of 7.74 ug equiv g-1. The Total radioactivity (Rattus norvegicus [4]) was 0.85 ug equiv g-1, the Total radioactivity (Rattus norvegicus [5]) was 0.1 ug equiv g-1 and the Total radioactivity (Rattus norvegicus [6]) was 10.34 ug equiv g-1. The Total radioactivity (Rattus norvegicus [7]) was 10.93 ug equiv g-1, the Total radioactivity (Rattus norvegicus [8]) was 3.34 ug equiv g-1 and the Total radioactivity (Rattus norvegicus [9]) was 1.74 ug equiv g-1. It also gave a Total radioactivity (Rattus norvegicus [10]) of 0.03 ug equiv g-1, a Total radioactivity (Rattus norvegicus [11]) of 142.77 ug equiv g-1 and a Total radioactivity (Rattus norvegicus [12]) of 0.82 ug equiv g-1. It also gave a bioavailability [13] of 5%, a Total radioactivity (Rattus norvegicus [14]) of 9.65 ug equiv g-1 and an Activity (Rattus norvegicus [15]) of 56.3%. For the same compound, the Total radioactivity (Rattus norvegicus [16]) was 5 ug equiv g-1, the inhibition in vivo at […] (Rattus norvegicus [17]) was 55% and the Total radioactivity (Rattus norvegicus [18]) was 0.15 ug equiv g-1. For the same compound, the Activity (Rattus norvegicus [19]) was 80.4%, the Total radioactivity (Rattus norvegicus [20]) was 56.91 ug equiv g-1 and the Total radioactivity (Rattus norvegicus [21]) was 0.64 ug equiv g-1. The Total radioactivity (Rattus norvegicus [22]) was 1.41 ug equiv g-1, the Total radioactivity (Rattus norvegicus [23]) was 51.19 ug equiv g-1 and the Activity (Rattus norvegicus [24]) was 8.9%. For the same compound, the Total radioactivity (Rattus norvegicus [25]) was 5.81 ug equiv g-1, the Total radioactivity (Rattus norvegicus [26]) was 1.18 ug equiv g-1 and the Total radioactivity (Rattus norvegicus [27]) was 100.78 ug equiv g-1. The Total radioactivity (Rattus norvegicus [28]) was 2.75 ug equiv g-1, the Total radioactivity (Rattus norvegicus [29]) was 1.09 ug equiv g-1 and the Total radioactivity (Rattus norvegicus [30]) was 1.6 ug equiv g-1. It also gave a Total radioactivity (Rattus norvegicus [31]) of 3.27 ug equiv g-1, a Total radioactivity (Rattus norvegicus [32]) of 7.82 ug equiv g-1 and a Total radioactivity (Rattus norvegicus [33]) of 22.75 ug equiv g-1. For the same compound, the Total radioactivity (Rattus norvegicus [34]) was 54.13 ug equiv g-1, the Total radioactivity (Rattus norvegicus [35]) was 75.08 ug equiv g-1 and the Total radioactivity (Rattus norvegicus [36]) was 3.58 ug equiv g-1. For the same compound, the Total radioactivity (Rattus norvegicus [37]) was 9.87 ug equiv g-1 and the Total radioactivity (Rattus norvegicus [38]) was 12.12 ug equiv g-1.
